These results are taken from ChEMBL document CHEMBL1140164, “Isosorbide-2-carbamate esters: potent and selective butyrylcholinesterase inhibitors” (J Med Chem, 2008).

Calls of active or inactive are those of the source. No cut-off for these calls is given here.

Data set [1] has as its target T1, Cholinesterase (Homo sapiens, UniProt P06276). The data set is described as follows: Inhibition of human plasma BuchE by Ellman's method. It is filed as cell-free. (In general: DTNB colorimetry detects thiols as they appear.)
Data set [2] concerns the target Acetylcholinesterase (Electrophorus electricus, UniProt O42275). Description: Inhibition of electric eel AchE by Ellman's method.
Data set [3] has as its target T1, Cholinesterase. The data set is described as follows: Inhibition of human plasma BuchE at 100 uM by Ellman's method. It is filed as cell-free. The method in brief:
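Ellman assay using human plasma (or purified plasma BuChE) in phosphate buffer pH 8.0 with DTNB (0.5 mM solution); 30 min enzyme–inhibitor preincubation, then BTCI (0.5 mM solution) added and rate read at 405 nm over 5 min. Percent inhibition determined at 100 µM inhibitor; triplicate.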

Data set [4] concerns the target Acetylcholinesterase (Electrophorus electricus) (UniProt O42275). Description: Inhibition of electric eel AchE at 100 uM by Ellman's method. The method, boiled down:
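Ellman assay with electric eel AChE and ATCI as substrate, phosphate buffer pH 8.0, DTNB (0.5 mM solution). Enzyme and inhibitor incubated 30 min before substrate addition; absorbance read at 405 nm over 5 min. […] Triplicate.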

A short description of data set [5]: Selectivity ratio of IC50 for electric eel AchE to IC50 for human plasma BuchE.
Data set [6] has as its target T1, Cholinesterase. Description: Inhibition of human plasma BuchE in presence of edrophonium by carbamylation assay. It is filed as cell-free. The method in brief:
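Carbamylation time course with purified human plasma BuChE (1.2 × 10^-3 mg/mL) and inhibitor at 1 mM in the presence of 5 mM edrophonium; activity sampled over 60 min preincubation, measured with DTNB 0.3 mM and substrate at 412 nm for 5 min.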

The species entered for data set [7] is Homo sapiens. The data set is described as follows: Selectivity ratio of IC50 for human erythrocyte AchE to IC50 for human plasma BuchE.
Data set [8] concerns the target T1, Cholinesterase. The data set is described as follows: Inhibition of human plasma BuchE using variable substrate levels by carbamylation assay. It is filed as cell-free. The method, boiled down:
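Time-course carbamylation with purified human plasma BuChE (1.2 × 10^-3 mg/mL), fixed inhibitor concentration, substrate varied 0.5-10 mM; preincubation sampled at 0-60 min intervals, then DTNB 0.3 mM plus substrate added and read at 412 nm for 5 min. Data plotted as ln E/E_T versus time.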

In data set [9] the test system is Plasma. The data set is described as follows: Stability in 50% human plasma assessed as drug hydrolysis at 10 to 100 uM by HPLC. It is filed as ADME, cell-free. The method in brief: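 Pooled citrated human venous plasma diluted with pH 7.4 phosphate buffer to 50%, showing normal adult BuChE activity. Compound added in acetonitrile and incubated at 37 °C. Aliquots taken at intervals, quenched in 2% ZnSO4·7H2O in MeCN-H2O (1:1) plus acetonitrile, vortexed and centrifuged. Supernatant analysed by reversed-phase HPLC with a gradient of pH 2.5 phosphate buffer:acetonitrile, 50:50 to 20:80 over 20 min.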

For data set [10], the target named is Acetylcholinesterase (Homo sapiens, UniProt P22303). The data set is described as follows: Inhibition of human erythrocyte AchE by Ellman's method.
The target of data set [11] is T1, Cholinesterase. Description: Inhibition of human plasma BuchE after 60 mins by carbamylation assay. It is filed as cell-free. The method in brief:
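Purified human plasma BuChE (1.2 × 10^-3 mg/mL) preincubated with inhibitor in buffer in a cuvette for up to 60 min, readings at 0, 5, 10, 20, 30, 40, 50, 60 min; DTNB 0.3 mM and substrate then added, reaction followed at 412 nm for 5 min.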

Acetylcholinesterase (Electrophorus electricus), sequence (O42275 24-633 limits assumed): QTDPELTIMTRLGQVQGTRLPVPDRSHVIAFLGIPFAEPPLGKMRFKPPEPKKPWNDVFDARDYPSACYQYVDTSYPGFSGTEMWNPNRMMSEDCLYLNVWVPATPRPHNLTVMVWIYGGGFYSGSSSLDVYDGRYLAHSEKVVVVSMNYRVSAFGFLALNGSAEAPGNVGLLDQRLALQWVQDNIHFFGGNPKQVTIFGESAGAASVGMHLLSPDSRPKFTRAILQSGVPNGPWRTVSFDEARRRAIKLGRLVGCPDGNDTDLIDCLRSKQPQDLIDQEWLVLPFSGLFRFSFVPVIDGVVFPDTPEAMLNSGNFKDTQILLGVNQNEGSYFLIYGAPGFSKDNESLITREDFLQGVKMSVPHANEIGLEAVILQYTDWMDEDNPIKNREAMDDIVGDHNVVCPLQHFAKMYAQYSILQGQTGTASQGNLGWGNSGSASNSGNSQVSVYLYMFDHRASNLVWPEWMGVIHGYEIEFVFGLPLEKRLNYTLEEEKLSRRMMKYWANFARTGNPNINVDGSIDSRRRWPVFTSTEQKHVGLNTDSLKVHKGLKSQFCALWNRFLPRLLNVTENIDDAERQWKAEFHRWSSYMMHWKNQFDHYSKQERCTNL
T1 sequence (P06276 whole entry): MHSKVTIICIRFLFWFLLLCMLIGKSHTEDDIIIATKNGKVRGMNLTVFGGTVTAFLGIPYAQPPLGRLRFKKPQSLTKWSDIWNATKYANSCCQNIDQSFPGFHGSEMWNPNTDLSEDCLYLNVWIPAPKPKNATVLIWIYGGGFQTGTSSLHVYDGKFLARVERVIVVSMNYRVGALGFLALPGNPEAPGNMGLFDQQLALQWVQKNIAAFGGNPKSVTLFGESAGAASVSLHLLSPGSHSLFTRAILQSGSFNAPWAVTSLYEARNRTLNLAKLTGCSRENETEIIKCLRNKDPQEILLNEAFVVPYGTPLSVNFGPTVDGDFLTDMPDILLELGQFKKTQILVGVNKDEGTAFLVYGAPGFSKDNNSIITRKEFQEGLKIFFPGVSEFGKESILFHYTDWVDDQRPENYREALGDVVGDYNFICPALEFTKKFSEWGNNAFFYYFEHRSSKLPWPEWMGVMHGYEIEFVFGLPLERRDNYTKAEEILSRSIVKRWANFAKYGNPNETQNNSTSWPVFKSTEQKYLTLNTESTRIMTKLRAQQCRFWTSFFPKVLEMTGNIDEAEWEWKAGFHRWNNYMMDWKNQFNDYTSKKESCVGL
Acetylcholinesterase (Electrophorus electricus, UniProt O42275), sequence (O42275 whole entry): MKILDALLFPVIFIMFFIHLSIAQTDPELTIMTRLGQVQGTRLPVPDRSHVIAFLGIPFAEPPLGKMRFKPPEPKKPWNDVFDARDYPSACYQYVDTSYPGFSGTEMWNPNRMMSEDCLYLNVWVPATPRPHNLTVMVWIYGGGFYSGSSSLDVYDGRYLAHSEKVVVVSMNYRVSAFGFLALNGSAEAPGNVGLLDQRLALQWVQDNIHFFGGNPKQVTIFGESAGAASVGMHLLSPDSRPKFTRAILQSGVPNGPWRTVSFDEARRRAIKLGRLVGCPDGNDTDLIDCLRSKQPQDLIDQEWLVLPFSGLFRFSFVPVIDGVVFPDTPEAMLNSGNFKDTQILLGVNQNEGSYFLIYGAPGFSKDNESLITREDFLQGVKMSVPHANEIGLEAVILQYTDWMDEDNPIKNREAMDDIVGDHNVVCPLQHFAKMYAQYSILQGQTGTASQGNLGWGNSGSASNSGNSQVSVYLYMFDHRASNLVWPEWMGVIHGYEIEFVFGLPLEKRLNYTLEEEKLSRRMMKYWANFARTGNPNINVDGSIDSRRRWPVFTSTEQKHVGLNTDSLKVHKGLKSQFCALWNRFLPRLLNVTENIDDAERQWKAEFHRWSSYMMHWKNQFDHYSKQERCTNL
Acetylcholinesterase (Homo sapiens, UniProt P22303), sequence (P22303 whole entry): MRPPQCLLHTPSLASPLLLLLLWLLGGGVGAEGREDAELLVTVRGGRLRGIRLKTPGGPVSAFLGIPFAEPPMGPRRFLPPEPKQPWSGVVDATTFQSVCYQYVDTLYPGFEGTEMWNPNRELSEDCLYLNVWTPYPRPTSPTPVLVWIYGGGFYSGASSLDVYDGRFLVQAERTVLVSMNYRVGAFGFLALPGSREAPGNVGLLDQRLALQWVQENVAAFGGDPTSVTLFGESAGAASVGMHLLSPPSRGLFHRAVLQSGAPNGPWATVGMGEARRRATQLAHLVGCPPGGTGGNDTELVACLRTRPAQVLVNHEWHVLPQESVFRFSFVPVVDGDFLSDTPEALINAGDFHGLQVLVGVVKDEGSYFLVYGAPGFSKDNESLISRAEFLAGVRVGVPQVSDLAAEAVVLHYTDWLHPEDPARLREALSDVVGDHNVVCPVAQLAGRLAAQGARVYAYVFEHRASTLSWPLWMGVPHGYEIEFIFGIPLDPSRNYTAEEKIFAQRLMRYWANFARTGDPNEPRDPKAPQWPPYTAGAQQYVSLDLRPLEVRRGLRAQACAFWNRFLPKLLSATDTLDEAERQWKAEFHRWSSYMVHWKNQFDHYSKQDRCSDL

`O=C(/C=C/c1ccc(O)cc1)O[C@@H]1CO[C@H]2[C@@H]1OC[C@@H]2OC(=O)NCc1ccccc1`: the values for the IC50 in data set [1] and in data set [2] were 73 nM and 60.4 µM, respectively. Also, the results for the inhibition in data set [3] and in [4] were 100% and 81%, respectively. Further, the Ratio IC50 in data set [5] came to 821.
Turning to `O=C(Nc1cccc(C(F)(F)F)c1)O[C@H]1CO[C@H]2[C@@H]1OC[C@H]2O[N+](=O)[O-]`, the results for the inhibition in data set [3] and in data set [4] were 10% and 12%, respectively.
`O=C(NCc1ccccc1)O[C@H]1CO[C@H]2[C@@H]1OC[C@H]2OC(=O)c1ccc(-c2ccccc2)cc1`: the IC50 in data set [1] turned out to be 12 nM; in data set [2] it was 51.6 µM. For the same compound, the values for the inhibition in data set [3] and in data set [4] were 99% and 89%, respectively. Besides, the Ratio IC50 in data set [5] is 4190.
As to `CCCCNC(=O)O[C@H]1CO[C@H]2[C@@H]1OC[C@H]2O[N+](=O)[O-]`, the IC50 was found to be 894 nM in data set [1] and 1440 µM in [2]. The inhibition is 92% in data set [3] and 32% in data set [4]. In addition, in data set [5], the Ratio IC50 was determined as 1610.
`O=C(NCc1ccccc1)O[C@H]1CO[C@H]2[C@@H]1OC[C@H]2OC(=O)c1cccc2ccccc12`: the IC50 in data set [1] came to 28 nM; in [2], 37.6 µM. The inhibition in [3] stood at 99%; in data set [4], 86%. Also, the Ratio IC50 in data set [5] is 1340.
On to `Cc1ccc(S(=O)(=O)C(=O)O[C@@H]2CO[C@H]3[C@@H]2OC[C@@H]3OC(=O)NCc2ccccc2)cc1`, for which the inhibition in data set [3] came to 25%; in data set [4], 66%.
The compound `CC(=O)O[C@@H]1CO[C@H]2[C@@H]1OC[C@@H]2OC(=O)NCc1ccccc1` had an IC50 in data set [1] of 4100 nM. The results for the inhibition in data set [3] and in [4] were 97% and 12%, respectively. Besides, in data set [5], the Ratio IC50 is more than 25.
As to `CS(=O)(=O)OC(=O)O[C@@H]1CO[C@H]2[C@@H]1OC[C@@H]2OC(=O)NCc1ccccc1`, the inhibition in data set [3] was found to be 9.8%; in [4] it was 3%.
Regarding `O=C(NC1CCCCC1)O[C@H]1CO[C@H]2[C@@H]1OC[C@H]2O[N+](=O)[O-]`, the IC50 in [1] stood at 2500 nM. Also, the inhibition was found to be 99% in [3] and 30% in [4]. Moreover, in data set [5], the Ratio IC50 is more than 40.
Consider `O=C(NCc1ccccc1)O[C@H]1CO[C@H]2[C@@H]1OC[C@H]2OC(=O)c1ccccc1`, for which the result in data set [6] was inactive. In addition, the Ratio IC50 came out at 51000 in [7] and 63300 in data set [5]. Moreover, the Activity entry in [8] is “Dose-dependent effect”. In addition, the IC50 is 4.3 nM in data set [1], 221 µM in [10] and 273 µM in data set [2]. Moreover, the Stability result in data set [9] is on record as “Stable”. The inhibition in data set [3] came out at 99%; in data set [4] it was 21%.
Consider `O=C(NCc1ccccc1)O[C@H]1CO[C@H]2[C@@H]1OC[C@H]2OC(=O)c1ccc2ccccc2c1`, for which the IC50 in data set [1] turned out to be 32 nM; in data set [2] it was 43.4 µM. Besides, the inhibition was 100% in data set [3] and 80% in [4]. The Ratio IC50 in [5] was determined as 1370.
For the compound `O=C(/C=C/c1ccccc1)O[C@@H]1CO[C@H]2[C@@H]1OC[C@@H]2OC(=O)NCc1ccccc1`, the figures for the IC50 in data set [1] and in data set [2] were 137 nM and 55.9 µM, respectively. Further, the results for the inhibition in data set [3] and in data set [4] were 96% and 82%, respectively. Further, the Ratio IC50 in data set [5] worked out at 729.
Take `CCCCCCc1ccc(C(=O)O[C@@H]2CO[C@H]3[C@@H]2OC[C@@H]3OC(=O)NCc2ccccc2)cc1`: the IC50 in data set [1] stood at 2800 nM. That is a single-digit micromolar value.
Turning to `O=C(Nc1ccc(Cl)c(Cl)c1)O[C@H]1CO[C@H]2[C@@H]1OC[C@H]2OC(=O)c1ccccc1`, the results for the inhibition in [3] and in data set [4] were 38% and 70%, respectively.
For the compound `CCC(=O)O[C@@H]1CO[C@H]2[C@@H]1OC[C@@H]2OC(=O)NCc1ccccc1`, the IC50 in data set [1] was determined as 980 nM. Moreover, the results for the inhibition in data set [3] and in data set [4] were 97% and 5%, respectively. Also, the Ratio IC50 in data set [5] was more than 100.
As to `O=C(NCc1ccccc1)O[C@H]1CO[C@H]2[C@@H]1OC[C@H]2OC(=O)OS(=O)(=O)C(F)(F)F`, it took 359 nM to reach half-maximal inhibition in [1] (IC50).
On to `O=C(NCc1ccccc1)O[C@H]1CO[C@H]2[C@@H]1OC[C@H]2O[N+](=O)[O-]`, for which the IC50 in data set [11] came to 3.6 nM; in data set [1], 51 nM. Also, the inhibition came out at 96% in [3] and 35% in data set [4]. Besides, the Ratio IC50 in data set [5] is more than 2000.
On to `O=C(Nc1ccc(Cl)c(Cl)c1)O[C@H]1CO[C@H]2[C@@H]1OC[C@H]2O[N+](=O)[O-]`, for which, in [2], the IC50 was 9.9 µM. For the same compound, the figures for the inhibition in [3] and in data set [4] were 28% and 78%, respectively.
With `CNC(=O)O[C@H]1CO[C@H]2[C@@H]1OC[C@H]2OC(=O)c1ccccc1`, the IC50 in data set [1] was 669 nM. Also, the results for the inhibition in data set [3] and in data set [4] were 93% and 54%, respectively. Further, in data set [5], the Ratio IC50 stood at 150.
Consider `O=C(NCc1ccccc1)O[C@H]1CO[C@H]2[C@@H]1OC[C@H]2OC(=O)c1ccncc1`, for which the IC50 in data set [1] was determined as 88 nM. Besides, the figures for the inhibition in data set [3] and in data set [4] were 97% and 24%, respectively.
For the compound `O=C(Nc1ccccc1)O[C@H]1CO[C@H]2[C@@H]1OC[C@H]2O[N+](=O)[O-]`, the inhibition in data set [3] came out at 37%; in data set [4], 23%.
As for `O=C(NCc1ccccc1)O[C@H]1CO[C@H]2[C@@H]1OC[C@H]2OC(=O)C1CC1`, in data set [1], the IC50 worked out at 334 nM. In addition, the inhibition was found to be 97% in [3] and 55% in data set [4]. The Ratio IC50 in [5] was found to be 300.
`O=C(Nc1cccc(Cl)c1)O[C@H]1CO[C@H]2[C@@H]1OC[C@H]2O[N+](=O)[O-]`: the inhibition was determined as 11% in data set [3] and 24% in data set [4].
`O=C(NCc1ccccc1)O[C@H]1CO[C@H]2[C@@H]1OC[C@H]2OC(=O)C1CCCC1`: the figures for the IC50 in data set [1] and in data set [2] were 6 nM and 56.3 µM, respectively. Moreover, the results for the inhibition in data set [3] and in data set [4] were 99% and 88%, respectively. Moreover, in data set [5], the Ratio IC50 was determined as 9380.
As for `CC(C)NP(=O)(NC(C)C)OP(=O)(NC(C)C)NC(C)C` [TETRAISOPROPYL PYROPHOSPHORAMIDE], half-maximal inhibition in data set [2] (IC50) was put at 2.5 µM.
In turn, `CCNC(=O)O[C@H]1CO[C@H]2[C@@H]1OC[C@H]2O[N+](=O)[O-]` displayed an IC50 in [1] of 3900 nM. For the same compound, the inhibition in data set [3] came out at 73%; in [4], 1%.
For `O=C(NCc1ccccc1)O[C@H]1CO[C@H]2[C@@H]1OC[C@H]2OC(=O)c1cccnc1`, half-maximal inhibition in [1] (IC50) required 57 nM. The inhibition in data set [3] was 99%; in data set [4] it was 33%. In data set [5], the Ratio IC50 was determined as 1750.
The matching figures for `CCC(C)NC(=O)O[C@H]1CO[C@H]2[C@@H]1OC[C@H]2OC(=O)c1ccccc1` (some centres not stated): 72 nM, 99%, 31% and 1390.
Take `C=CC[N+](C)(C)c1ccc(CCC(=O)CCc2ccc([N+](C)(C)CC=C)cc2)cc1`: half-maximal inhibition in [2] (IC50) required 0.063 µM.
Turning to `CCCCC(=O)O[C@@H]1CO[C@H]2[C@@H]1OC[C@@H]2OC(=O)NCc1ccccc1`, the IC50 in [1] came to 700 nM. Besides, the inhibition came to 95% in data set [3] and 4% in data set [4]. For the same compound, the Ratio IC50 in data set [5] is more than 142.
Turning to `O=C(Nc1ccccc1Cl)O[C@H]1CO[C@H]2[C@@H]1OC[C@H]2O[N+](=O)[O-]`, the inhibition in data set [3] turned out to be 11%; in [4], 24%.
With `CCCNC(=O)O[C@H]1CO[C@H]2[C@@H]1OC[C@H]2O[N+](=O)[O-]`, the IC50 in data set [1] stood at 639 nM; in [2], 1520 µM. Also, the inhibition worked out at 93% in [3] and 1% in [4]. For the same compound, in data set [5], the Ratio IC50 came out at 2380.
Compound `O=C(NCc1ccccc1)O[C@H]1CO[C@H]2[C@@H]1OC[C@H]2O` registered an IC50 in data set [1] of 3700 nM. The inhibition in data set [3] turned out to be 95%; in data set [4], 15%. For the same compound, the Ratio IC50 in data set [5] was more than 27.
For `CNC(=O)O[C@H]1CO[C@H]2[C@@H]1OC[C@H]2O[N+](=O)[O-]`, the IC50 in data set [1] was found to be 5100 nM; in data set [2], 17.2 µM. Also, the inhibition turned out to be 82% in [3] and 67% in data set [4].

As a reminder, the IC50 is the midpoint of a concentration-inhibition curve. Read a low IC50 as higher potency. For orientation: inhibition means the share of the control response that was lost under treatment.
